From ChEMBL document CHEMBL2146443, “Cytotoxicity and DNA binding property of phenanthrene imidazole with polyglycol side chains” (Bioorg Med Chem Lett, 2012) come the findings set out here.

The source made the active and inactive calls. The rule behind the calls is not given here.

The test system of data set [1] is Bel-7402. Kind of data set: Antiproliferative activity against human Bel7402 cells by MTT assay. It counts as functional, cell-based. (In general: Tetrazolium dyes change colour on reduction, which living cells bring about.)
Data set [2] concerns BGC-823. Kind of data set: Antiproliferative activity against human BGC823 cells by MTT assay. It counts as functional, cell-based.
Data set [3] can be described thus: Solubility in phosphate buffer at pH 7.5. The class given is physicochemical.
For data set [4], the system named is KB. Put plainly: Antiproliferative activity against human KB cells by MTT assay. It counts as functional, cell-based.
Data set [5] concerns HL-60. Put plainly: Antiproliferative activity against human HL60 cells by MTT assay. It counts as functional, cell-based.
The test system of data set [6] is Nucleic Acid. Put plainly: Binding affinity to calf thymus DNA at 4 x 10^-5 M at pH 7.5 by fluorescence spectrophotometry. The class given is nucleic-acid assay. To be noted: Bos taurus. An outline of the steps: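 Emission quenching: compound at 4.0 × 10^-5 M, excitation 320 nm, 5.0 nm slits, titrated with Ct-DNA 0–400 μM in 1 mM phosphate buffer pH 7.5, 20 mM NaCl, 5% DMSO, 25 °C. F/F0 plotted against DNA concentration; Stern-Volmer constants derived.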

Data set [7] concerns Nucleic Acid. Kind of data set: Binding affinity to calf thymus DNA at 4 x 10^-5 M at pH 7.5 by UV-Vis spectrophotometry. It counts as nucleic-acid assay. To be noted: Bos taurus. An outline of the steps: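 UV–vis titration: compound at 4.0 × 10^-5 M with Ct-DNA added (0–400 μM) in 1 mM phosphate buffer pH 7.5, 20 mM NaCl, 5% DMSO (v/v), 25 °C. Absorbance read over 300–400 nm to avoid DNA interference; binding constants fitted at maximum absorption band.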

Data set [8] has as its system Nucleic Acid. Kind of data set: Binding affinity to calf thymus DNA assessed as change in melting temperature at 5 x 10^-6 M at pH 7.5 relative to control. The class given is nucleic-acid assay. To be noted: Bos taurus.
For data set [9], the system named is Nucleic Acid. Put plainly: Binding affinity to calf thymus DNA at 2 x 10^-5 M at pH 7.5 by circular dichroism. The class given is nucleic-acid assay. To be noted: Bos taurus. An outline of the steps:
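Circular dichroism of Ct-DNA (6.0 × 10^-5 M) alone and with compound (2.0 × 10^-5 M), in 10 mM phosphate buffer pH 7.5 with 20 mM NaCl and 5% DMSO, 25 °C.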
(In general: Circular dichroism is the unequal absorption of left and right circularly polarised light.)

As a reminder, the IC50 is the point on the concentration scale where inhibition reaches its midpoint. As to `OCCOCCOCCOc1ccc(-c2nc3c4ccccc4c4ccccc4c3[nH]2)cc1`, the IC50 amounted to 27.9 µM in data set [1], 24.2 µM in [2], 44.6 µM in data set [4] and 11.9 µM in [5]. The solubility result in [3] is listed as “Insoluble”.

As a reminder, the ΔTm is the shift of the melting midpoint relative to a reference. Turning to `Cn1c(-c2ccc(OCCOCCO)cc2)[n+](C)c2c3ccccc3c3ccccc3c21`, the outcome in data set [6] and in data set [9] was Active. In data set [7], this compound registered a K of 1.51 ×10⁶ /M. Besides, the half-maximal inhibitory concentration (IC50) in data set [1] stood at 10.7 µM; in data set [2] it was 9.35 µM; in data set [4] it was 11 µM; in data set [5] it was 12.1 µM. Moreover, the ΔTm in data set [8] amounted to 4.2 °C.

As to `OCCOc1ccc(-c2nc3c4ccccc4c4ccccc4c3[nH]2)cc1`, the IC50 was 4.65 µM in data set [1], 6.36 µM in data set [2], 7.03 µM in [4] and 11.3 µM in [5]. For the same compound, the solubility result in [3] was “Insoluble”.

Consider `Cn1c(-c2ccc(OCCOCCOCCO)cc2)[n+](C)c2c3ccccc3c3ccccc3c21`, for which the result in data set [6] and in data set [9] was Active. The K in data set [7] turned out to be 0.709 ×10⁶ /M. The IC50 in data set [1] came to 10.6 µM; in [2], 7.01 µM; in [4], 9.12 µM; in data set [5], 15.6 µM. The ΔTm in data set [8] is 4 °C.

Regarding `OCCOCCOc1ccc(-c2nc3c4ccccc4c4ccccc4c3[nH]2)cc1`, the 50% inhibitory concentration (IC50) turned out to be 18.1 µM in data set [1], 22.5 µM in [2], 30.7 µM in data set [4] and 8.14 µM in [5]. In data set [3], the solubility result is “Insoluble”.

With `Cn1c(-c2ccc(OCCO)cc2)[n+](C)c2c3ccccc3c3ccccc3c21`, the outcome in data set [6] and in data set [9] was Active. Further, in [7], the K was determined as 1.68 ×10⁶ /M. For the same compound, the IC50 was determined as 14.1 µM in [1], 10.7 µM in data set [2], 14.5 µM in [4] and 24.8 µM in data set [5]. Also, the ΔTm in data set [8] was determined as 4.8 °C.
